Test results reported in the RNAGym collection of RNA variant scans (doi:10.1126/science.aae0568).
Fewer inactive variants are shown than the library holds.

B1: tRNA (parent)
chain: GUUCCGUUGGCGUAAUGGUAACGCGUCUCCCUCCUAAGGAGAAGACUGCGGGUUCGAGUCCCGUACGGAACG

Variants of: B1
Assay: yeast fitness relative to wild type (ratio to wild type); higher = fitter; tRNA-Arg(CCU), competitive growth, 37 C, YPD
How it was run: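 Genotype frequency changes were the basis for Darwinian fitness relative to wild type. The frequencies came from 100-nucleotide paired-end sequencing of gene amplicons from the start population and each end population of pooled yeast strains with tRNA-Arg(CCU) gene variants at the native locus. Competition ran in YPD at 37°C for 24 hours in six replicates, genotypes needed ≥ 100 starting reads, and estimates < 0.5 were set to 0.5.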

| Variant | yeast fitness |
| --- | --- |
| C4G C22G C29A | ≤ 0.5 |
| C4G U7G G12C A20U G63A C66A | ≤ 0.5 |
| C4U A15U A20C G23A G50C | ≤ 0.5 |
| C4G C11U A69U | 0.539 |
| C4G U13A A21C A43U A45G | 0.559 |
| C4G C24A C34A U35G C49A C62G | ≤ 0.5 |
| C4G C34U G63A | ≤ 0.5 |
| C4G G48U C66U | ≤ 0.5 |
| C4G U16C | 0.806 |
| C4G U16A | 0.9 |
| C4U A20C U26G | 0.552 |
| C4G C11G C49U C60U | ≤ 0.5 |
| C4U A15U C66U | 0.649 |
| C4G G6A C24U A40U C49A | ≤ 0.5 |
| C4G G6C C34G A42G C46G | ≤ 0.5 |
| C4G C31U A37G | 0.653 |
| C4G C33G A40G | 0.528 |
| C4G C31U A57U | 0.665 |
| C4G C24U U32C C49A A57U C66U G68C | ≤ 0.5 |
| C4G G6A U13G A14G A69U | ≤ 0.5 |
| C4G C30G U54A C55U | ≤ 0.5 |

| Variant | yeast fitness |
| --- | --- |
| C4G U8A A14C G48A G63C | ≤ 0.5 |
| C4U A15G | 0.997 |
| C4U A15U | 0.89 |
| C4G U28C C66U | 0.524 |
| C4G U53A G63C | ≤ 0.5 |
| C4G G41A A45U | 0.537 |
| C4G C11U U19A U32A A37U | ≤ 0.5 |
| C4G C30A | 0.679 |
| C4G C30U | 0.852 |
| C4G G63A | 0.813 |
| C4U A15U U28C | 0.55 |
| C4G C27G | 0.816 |
| C4G C55G | 0.612 |
| C4G C55A | 0.778 |
| C4G C49U | 0.933 |
| C4G C49G | 0.682 |
| C4G C49A | 0.541 |
| C4G C30G C33A C61G | ≤ 0.5 |
| C4G U8C C22G A42C C49U A57C | 0.676 |
| C4U A14G C46G | 0.659 |
| C4G G18C A45G C62A A69C | ≤ 0.5 |

| Variant | yeast fitness |
| --- | --- |
| C4G C29G A36C A37U G38A A40C A45G G51A | ≤ 0.5 |
| C4G U7C A45U G48C | ≤ 0.5 |
| C4G G12A G52A | ≤ 0.5 |
| C4G C29G C49U C60G | ≤ 0.5 |
| C4U A15G G23C A37U C61A | ≤ 0.5 |
| C4G C34G A40G G68A | ≤ 0.5 |
| C4G C24A C34A U47C | ≤ 0.5 |
| C4U A15C C46U | 0.7 |
| C4U A15U A42C A57U | ≤ 0.5 |
| C4G U26A C49U | ≤ 0.5 |
| C4G G18C G58C C61U G68A | 0.615 |
| C4G C24U C33G G48A C49U | ≤ 0.5 |
| C4G G44C C49G G56A C61G A65U A69G | 0.641 |
| C4G G17A A69C | 0.525 |
| C4G C29G A37U C49A G58C | 0.502 |
| C4G C11G C55U G63A | ≤ 0.5 |
| C4G G18C A42U C46G | ≤ 0.5 |
| C4G C11A U35A C49U U59G G67U | 0.554 |
| C4G U28A G39A A65U G68A | ≤ 0.5 |
| C4G U8C C24G U47C | ≤ 0.5 |
| C4G C27A C46U G58C A70C | ≤ 0.5 |

| Variant | yeast fitness |
| --- | --- |
| C4G U16A A36C | 0.579 |
| C4G C31G U32G | ≤ 0.5 |
| C4G C22G C24U G41A A57U C66A | ≤ 0.5 |
| C4G G17C A43C G51A | ≤ 0.5 |
| C4G C34G A43U A70C | ≤ 0.5 |
| C4G G17A C34A A43G G68A | ≤ 0.5 |
| C4G U32C A45U | 0.537 |
| C4U A20G C30A | 0.81 |
| C4G C24U A40U A42C A45U | ≤ 0.5 |
| C4G U19A C27A | 0.741 |
| C4G C29G C66U | 0.588 |
| C4G U8A G12A G48A | 0.511 |
| C4G U13A U53A A65G | ≤ 0.5 |
| C4G U8C A15G C22G G23A C49A | ≤ 0.5 |
| C4G C24U | 0.993 |
| C4G G12U A14C U16C C49U A65G | ≤ 0.5 |
| C4G U16A U35A C61G | 0.882 |
| C4U A20C C30A C55A G67A | 0.53 |
| C4G G50A G56A | 0.727 |
| C4U A20C C46U A70G | ≤ 0.5 |
| C4G U19A A21G G52C C55G | ≤ 0.5 |
